ChEMBL document CHEMBL1131320, “Role of the C(6)-hydroxy group in bicyclomycin: synthesis, structure, and chemical, biochemical, and biological properties” (1998)
≈ marks a conversion by molar mass, not a printed value.

How the values were obtained:
[1] = target: Transcription termination factor rho (Escherichia coli) (UniProt P0AG30); test: The compound was tested for the concentration to inhibit 50% of ATPase activity
Escherichia coli [2] = test: The compound was tested for the concentration to inhibit 50% of transcription termination activity in Escherichia coli-rho and is expressed in I50.; assay type: functional
In short: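 Rho-dependent transcription termination following Platt and co-workers, at pH 7.9 with [α-³²P]UTP and rho purified from E. coli AR120/p39-AS. I50 is the average 50% inhibition concentration from duplicate tests.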

Escherichia coli [3] = test: The compound was tested for the % inhibition of transcription termination (TT) activity in Escherichia coli-rho at 100 uM; assay type: functional
In short: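 Rho-dependent transcription termination (Platt method), at pH 7.9 with [α-³²P]UTP label and purified E. coli rho. Percent termination is read at 100 µM.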

Escherichia coli [4] = test: The compound was tested for minimum inhibitory concentration (MIC) against Escherichia coli W3350 cells; assay type: functional
In short: (§1)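 Filter-disk assay; MIC taken as the average minimum inhibitory concentration from duplicate tests.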

[5] = target: Transcription termination factor rho (Escherichia coli) (UniProt P0AG30); test: The compound was tested for the % inhibition of rho poly(C)-stimulated ATPase activity at 400 uM
Escherichia coli [6] = test: The compound was tested for minimum inhibitory concentration (MIC) against Escherichia coli W3350 cells.; assay type: functional
In short: as §1

Escherichia coli [7] = test: The compound was tested for the % inhibition of rho poly(C)-stimulated ATPase activity at 400 uM; assay type: functional
In short: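 Poly(C)-dependent ATPase of purified E. coli rho (AR120/p39-AS overexpression, Lowry-quantified), run at pH 7.9 with [γ-³²P]ATP. Percent inhibition is read at 400 µM alongside a concurrently run parent-antibiotic reference.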

Sequence of Transcription termination factor rho (Escherichia coli) (P0AG30 whole entry, looked up): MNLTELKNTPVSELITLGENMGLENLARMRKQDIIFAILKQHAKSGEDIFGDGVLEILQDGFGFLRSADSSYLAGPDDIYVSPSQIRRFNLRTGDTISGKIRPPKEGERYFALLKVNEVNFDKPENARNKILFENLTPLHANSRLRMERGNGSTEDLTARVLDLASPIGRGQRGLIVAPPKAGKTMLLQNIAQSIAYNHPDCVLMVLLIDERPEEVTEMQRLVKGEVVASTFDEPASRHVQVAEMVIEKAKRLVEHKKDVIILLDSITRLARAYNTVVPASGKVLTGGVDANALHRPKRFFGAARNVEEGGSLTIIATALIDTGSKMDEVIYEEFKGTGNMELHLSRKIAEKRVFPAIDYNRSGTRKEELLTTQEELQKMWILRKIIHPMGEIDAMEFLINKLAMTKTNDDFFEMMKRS

Structure (SMILES)	I50 [1]	MIC (Escherichia coli [4]; read-out: MIC)	inhibition [5]	MIC (Escherichia coli [6])	MIC (Escherichia coli [4])	I50 (Escherichia coli [2])	inhibition at 100 µM (Escherichia coli [3])	inhibition at 400 µM (Escherichia coli [7])
C=C1CCOC2([C@@H](O)[C@@](C)(O)CO)NC(=O)[C@@]1(N(C)C)NC2=O	> 400	–	1%	> 32 µg/mL	–	> 100 µM	1%	–
C=C1CCOC2([C@@H](O)[C@@](C)(O)CO)NC(=O)[C@@]1(NC)NC2=O	> 400	> 32 µg/mL	3%	–	–	> 100 µM	2%	–
C=C1CCOC2([C@@H](O)[C@@](C)(O)CO)NC(=O)[C@@]1(NOC)NC2=O	> 400	> 32 µg/mL	13%	–	–	> 100 µM	0%	–
C=C1CCOC2([C@@H](O)[C@@](C)(O)CO)NC(=O)[C@@]1(N)NC2=O	> 400	–	–	> 32 µg/mL	–	> 100 µM	5%	17%
C=C1CCOC2([C@@H](O)[C@@](C)(O)CO)NC(=O)[C@@]1(S)NC2=O	> 400	> 32 µg/mL	28%	–	–	> 100 µM	8%	–
C=C1CCOC2([C@@H](O)[C@@](C)(O)CO)NC(=O)[C@@]1(O)NC2=O	–	–	–	–	250 µg/mL (≈ 827 µM)	5 µM	100%	–

Now from value to compound, other results behind:

I50 [1]	MIC (Escherichia coli [4]; read-out: MIC)	inhibition [5]	MIC (Escherichia coli [6])	MIC (Escherichia coli [4])	Structure (SMILES)	I50 (Escherichia coli [2])	inhibition at 100 µM (Escherichia coli [3])	inhibition at 400 µM (Escherichia coli [7])
> 400	> 32 µg/mL	45%	–	–	C=C1CCOC2([C@@H](O)[C@@](C)(O)CO)NC(=O)[C@@]1(NO)NC2=O	> 100 µM	22%	–
> 400	> 32 µg/mL	7%	–	–	C=C1CCOC2([C@@H](O)[C@@](C)(O)CO)NC(=O)[C@@]1(N(C)OC)NC2=O	> 100 µM	0%	–
> 400	> 32 µg/mL	16%	–	–	C=C1CCOC2([C@@H](O)[C@@](C)(O)CO)NC(=O)[C@@]1(N(C)O)NC2=O	> 100 µM	0%	–
> 400	> 32 µg/mL	15%	–	–	C=C1CCOC2([C@@H](O)[C@@](C)(O)CO)NC(=O)[C@@]1(NC(C)=O)NC2=O	> 100 µM	1%	–
